Columns and labels:
Substance-P receptor = Substance-P receptor (Homo sapiens, UniProt P25103); assay: Binding affinity at Tachykinin receptor 1 by measuring its ability to inhibit [125I]BH-SP binding in human IM-9 cells (Lymphoblast cells).; assay type: cell-based
Cavia porcellus [1] = assay: In vivo inhibition of capsaicin-induced plasma extravasation in guinea pig trachea on intravenous administration.; assay type: functional
Procedure, shortened: (§1)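 Guinea pigs received compound iv or po before capsaicin challenge, and tracheal plasma extravasation was measured. ID50 was derived from 5–8 animals per dose and reported with 95% confidence limits.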

Cavia porcellus [2] = assay: In vivo inhibition (percentage) of capsaicin-induced plasma extravasation in guinea pig trachea on intravenous administration at 1.0 mg/kg; assay type: functional
Procedure, shortened: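 Guinea pigs were given a single iv dose of 1.0 mg/kg. Capsaicin-induced tracheal plasma extravasation was then measured, with percent inhibition reported (n = 5 or 6).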

Cavia porcellus [3] = assay: In vivo inhibition of capsaicin-induced plasma extravasation in guinea pig trachea on peroral administration; assay type: functional; conditions: po; procedure, shortened: as §1

Chain of Substance-P receptor (P25103 whole entry): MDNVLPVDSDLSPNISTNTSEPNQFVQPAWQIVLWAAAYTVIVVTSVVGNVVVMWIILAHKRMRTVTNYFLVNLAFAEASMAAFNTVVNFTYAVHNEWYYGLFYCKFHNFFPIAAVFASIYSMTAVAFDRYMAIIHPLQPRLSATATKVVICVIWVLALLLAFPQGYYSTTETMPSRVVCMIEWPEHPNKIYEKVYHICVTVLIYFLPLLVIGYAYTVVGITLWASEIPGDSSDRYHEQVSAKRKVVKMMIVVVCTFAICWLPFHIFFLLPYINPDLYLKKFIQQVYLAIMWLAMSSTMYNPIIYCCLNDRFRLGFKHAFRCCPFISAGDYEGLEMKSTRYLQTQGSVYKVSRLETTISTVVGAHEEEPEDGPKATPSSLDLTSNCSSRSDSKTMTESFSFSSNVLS

SMILES | IC50 (Substance-P receptor) [nM] | ED50 (Cavia porcellus [1]) [mg/kg] | inhibition in vivo at 1 mg/kg (Cavia porcellus [2]) [%] | ED50 (Cavia porcellus [3]) [mg/kg]
Cc1ccc(-c2c(C(=O)N(C)[C@H](C)c3cc(C(F)(F)F)cc(C(F)(F)F)c3)n(C)c(=O)c3ncccc23)cc1 (stereo in doubt; 3b-A) [7-METHYL-8-OXO-5-P-TOLYL-7,8-DIHYDRO-[1,7]NAPHTHYRIDINE-6-CARBOXYLIC ACID (S)-[(R)-1-(3,5-BIS-TRIFLUOROMETHYL-PHENYL)-ETHYL]-METHYL-AMIDE (ENANTIOMERIC MIX)] | 19 | 0.412 | – | –
Cc1ccc(-c2c(C(=O)N(C)[C@@H](C)c3cc(C(F)(F)F)cc(C(F)(F)F)c3)n(C)c(=O)c3ncccc23)cc1 (stereo in doubt; 3a-B) [7-METHYL-8-OXO-5-P-TOLYL-7,8-DIHYDRO-[1,7]NAPHTHYRIDINE-6-CARBOXYLIC ACID (S)-[(S)-1-(3,5-BIS-TRIFLUOROMETHYL-PHENYL)-ETHYL]-METHYL-AMIDE (ENANTIOMERIC MIX)] | 44 | – | 61.8 | –
Cc1ccc(-c2c(C(=O)N(C)[C@H](C)c3ccccc3)n(C)c(=O)c3ncccc23)cc1 | 130 | – | – | –
Cc1ccc(-c2c(C(=O)N(C)Cc3cc(C(F)(F)F)cc(C(F)(F)F)c3)n(C)c(=O)c3ncccc23)cc1 [7-METHYL-8-OXO-5-P-TOLYL-7,8-DIHYDRO-[1,7]NAPHTHYRIDINE-6-CARBOXYLIC ACID (3,5-BIS-TRIFLUOROMETHYL-BENZYL)-METHYL-AMIDE (STRUCTURAL MIX)] | – | – | – | 0.11

The next lines start with results.

IC50 (Substance-P receptor) [nM] | SMILES | ED50 (Cavia porcellus [1]) [mg/kg] | inhibition in vivo at 1 mg/kg (Cavia porcellus [2]) [%] | ED50 (Cavia porcellus [3]) [mg/kg]
620 | Cc1ccc(-c2c(C(=O)N(C)[C@H](C)c3cc(C(F)(F)F)cc(C(F)(F)F)c3)n(C)c(=O)c3ncccc23)cc1 (stereo in doubt; 3b-B) [7-METHYL-8-OXO-5-P-TOLYL-7,8-DIHYDRO-[1,7]NAPHTHYRIDINE-6-CARBOXYLIC ACID (S)-[(R)-1-(3,5-BIS-TRIFLUOROMETHYL-PHENYL)-ETHYL]-METHYL-AMIDE (ENANTIOMERIC MIX)] | – | 6.9 | –
0.8 | Cc1ccc(-c2c(C(=O)N(C)[C@@H](C)c3cc(C(F)(F)F)cc(C(F)(F)F)c3)n(C)c(=O)c3ncccc23)cc1 (stereo in doubt; 3a-A) [7-METHYL-8-OXO-5-P-TOLYL-7,8-DIHYDRO-[1,7]NAPHTHYRIDINE-6-CARBOXYLIC ACID (S)-[(S)-1-(3,5-BIS-TRIFLUOROMETHYL-PHENYL)-ETHYL]-METHYL-AMIDE (ENANTIOMERIC MIX)] | 0.0093 | – | 0.0677

Reference: ChEMBL document CHEMBL1131634, “Axially chiral N-benzyl-N,7-dimethyl-5-phenyl-1, 7-naphthyridine-6-carboxamide derivatives as tachykinin NK1 receptor antagonists: determination of the absolute stereochemical requirements” (J Med Chem, 1998)
